Assay outcomes deposited in PubChem by Johns Hopkins Ion Channel Center.
KCNQ1 pot – potentiators or activators of human KCNQ1 potassium channel; P51787; CHO-K1 KCNQ1, thallium flux FluxOR fluorescence; hits give high values; B-score at 10 µM; actives 0.35% (n = 310,000);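 active = fluorescence ratio B-score, a plate-corrected score, at least three library SD, with initial intensity B-score within 5 SD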
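Schedule – 37 °C overnight plating, 90-min dark dye load, 20-min compound pretreatment · System – stable KCNQ1 CHO-K1 line · Probe or stimulus – thallium- and potassium-containing depolarizing buffer · Measured by – kinetic FluxOR fluorescence, 10 s baseline plus 110 s post-stimulus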
KCNQ1 inh – blocks the human KCNQ1 potassium channel | P51787 | CHO-K1 KCNQ1, FluxOR thallium flux fluorescence; hits give high values | B-score at 10 µM | actives 1.3% (n = 310,000);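 active = compounds whose thallium flux B-score, printed positive for inhibition, exceeds three library SD while starting fluorescence stays within three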;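 also: channel opened by potassium depolarization with thallium stimulus after 20 min compound exposure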
hERG protect – shields human hERG channel from block by proarrhythmic agents; Q12809; CHO-hERG, FluxOR thallium flux, dofetilide IC70 present; activation (rescue from dofetilide block), less the hit threshold, % at 10 µM; actives 0.51% (n = 310,000);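 active = activation above the mean of controls blocked by dofetilide plus 5 SD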;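 also: thallium influx through hERG after potassium depolarization seen as dye fluorescence rise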
Kir21 block – blocks the mouse Kir2.1 inward-rectifier potassium channel; actives 0.85% (n = 310,000); B-score at 10 µM; HEK293-Kir2.1, FluxOR thallium flux fluorescence; hits give low values; AID 1672; P35561;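 active = fluorescence ratio B-score at or below minus 3 SD of library scores, with starting-brightness B-score within 2 SD, cut at about -4.2 in these data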;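 also: channel flux triggered by added potassium and thallium sulfate stimulus; B-score of peak minus minimum fluorescence over baseline after thallium stimulus; more negative B-score means stronger Kir2.1 block with less thallium influx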
KCNK9 inh – human KCNK9 channel inhibition; Q9NPC2; HEK293 KCNK9, FluxOR thallium flux fluorescence; hits give low values; B-score at 10 µM; actives 1.2% (n = 310,000); AID 488922;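 active = ratio B-score over 3 SD below the library mean, with starting fluorescence within 5 SD of its mean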;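 also: negative B-score means less thallium flux so channel inhibition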
KCNK3 block – human KCNK3 channel inhibition, primary screen; O14649; CHO-KCNK3 thallium flux, FluxOR fluorescence; hits give low values; B-score at 10 µM; actives 0.84% (n = 340,000);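 active = B-score under library mean minus 4 SD, starting fluorescence ratio at most library mean plus 5 SD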;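 also: more negative B-score means stronger inhibition of thallium flux through KCNK3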
Target sequence (O14649 whole entry, looked up): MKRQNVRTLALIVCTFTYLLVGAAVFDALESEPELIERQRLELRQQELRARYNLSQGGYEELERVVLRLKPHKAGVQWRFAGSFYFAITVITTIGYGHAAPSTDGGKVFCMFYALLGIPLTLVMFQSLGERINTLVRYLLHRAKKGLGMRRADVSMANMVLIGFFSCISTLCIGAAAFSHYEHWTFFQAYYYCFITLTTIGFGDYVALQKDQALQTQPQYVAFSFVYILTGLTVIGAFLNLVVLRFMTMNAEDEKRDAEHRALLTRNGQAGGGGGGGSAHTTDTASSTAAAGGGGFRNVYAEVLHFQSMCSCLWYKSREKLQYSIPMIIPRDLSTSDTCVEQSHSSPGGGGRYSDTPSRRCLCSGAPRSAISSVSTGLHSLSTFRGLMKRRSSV
KCNK9 inh conf – human KCNK9 inhibitor confirmation; shares compounds with KCNK9 inh; inhibition, % at 10 µM; actives 43% (n = 4,900); HEK293 KCNK9 cells, FluxOR thallium flux fluorescence;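 active = thallium signal inhibited by more than 5 SD of the compound-free buffer control wells, on both duplicate plates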;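 also: 0% = assay buffer control wells without compound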
Kir21 sel – mouse Kir2.1 off-target activity of KCNK9 modulators. shares compounds with KCNK9 inh. Kir2.1 cells, FluxOR thallium flux fluorescence. inhibition, % at 10 µM. actives 4% (n = 4,900). AID 492993;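 active = thallium signal drop more than 5 SD beyond the mean of the no-compound control wells, seen in both duplicate plates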;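 also: signal is fluorescence rise after thallium addition divided by baseline fluorescence; plate controls were assay buffer only for no effect and full block by chlorpromazine control for full effect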
KCNK9 uninduced – non-induced cell nonspecific activity of KCNK9 modulators. shares compounds with KCNK9 inh. non-induced KCNK9-HEK293, FluxOR thallium flux. inhibition, % at 10 µM. actives 40% (n = 4,900). AID 492997;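 active = thallium signal drop beyond 5 SD of the untreated control mean, on both duplicate plates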;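 also: plate controls were buffer only IC0 wells for no effect and SID17386958 at its maximal inhibitory level for full effect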
Starred values were filed as active, the others as inactive; i = inactive; . = not tested or not shown. In the library only some 3.7% were active in any assay of this set; here they are far more common.

SMILES	KCNQ1 pot	KCNQ1 inh	hERG protect	Kir21 block	KCNK9 inh	KCNK3 block	KCNK9 inh conf	Kir21 sel	KCNK9 uninduced
O=C(Nc1cccc(-c2csc(Nc3ccccc3)n2)c1)c1ccccc1	i	i	-18.9	1.47	i	i	i	i	i
CCN(C(=O)C1CCCN(c2nc(-c3ccc(OC)cc3)no2)C1)c1ccccc1F (stereo unspecified)	i	i	-11.5	0	i	i	i	i	i
Cc1ccc(-c2cc3ccccc3nc2N2CCOCC2)cc1	i	i	-10.6	-1.13	i	i	i	i	i
COc1ccccc1-c1nc(C#N)c(N2CCc3ccccc3C2)o1	i	i	-14.7	-0.41	-20.9*	-13.1*	67.0%*	i	i
CC(=O)N1CCOc2ccc(S(=O)(=O)NCc3ccccc3Cl)cc21	i	i	-8.8	-2.63	i	i	.	.	.
CCC1=C(OC(=O)N(CC)CC)N2C(=O)OC(=NCCc3c[nH]c4ccccc34)[C@]2(Cc2ccccc2)[C@H]2C1=CC[C@H]1C(=O)N(C)C(=O)[C@H]12	i	i	-10.7	1.25	-9.45*	i	41.0%*	i	39.5%*
CCCCNC(=S)N1CCn2cccc2C1c1ccccc1 (stereo unspecified)	i	i	-11.7	1.24	i	i	.	.	.
CC(=O)NNC(=S)NC(=O)C(c1ccccc1)c1ccccc1	i	i	-16.2	0.91	i	i	.	.	.
CCc1cc(/C(Cc2cscn2)=N\O)c(O)cc1O	i	i	-6.3	-2.06	i	i	.	.	.
Cc1ccc(Nc2nc(-c3ccccc3)cs2)nc1	i	i	-5.0	0.9	i	i	.	.	.
CCOC(=O)c1ccc(NC(=S)Nc2ccc(Br)cc2N)cc1	i	i	-6.4	3.49	i	i	.	.	.
COCCC(=O)N1CCC(Oc2ccc(C(=O)NCCSC)cc2)CC1	i	i	-0.7	-0.01	i	i	.	.	.
CCC(C)NC(=O)CC(c1ccccc1)c1cc(C)ccc1O (stereo unspecified)	i	i	-15.0	0.05	i	i	.	.	.
C=CCn1c(SCC(=O)Nc2ccc(C(=O)O)cc2)nnc1-c1cccnc1	i	i	-6.7	-0.02	i	i	.	.	.
Cc1cccc2nc(-c3ccccc3)nc(N3CCC(O)(c4ccc(Cl)cc4)CC3)c12	i	i	-5.2	-0.18	-10.3*	i	61.0%*	i	32.5%*
COc1ccc(C2c3[nH]c4ccccc4c3CCN2C(=O)Cc2nonc2C)c(F)c1 (stereo unspecified)	i	i	-14.8	-1.2	i	i	.	.	.
CCN(C(=O)c1cc(Cl)ccc1Cl)C1CCS(=O)(=O)C1 (stereo unspecified)	i	i	-9.3	0.92	i	i	.	.	.
CCC(C)C(=O)Nc1nc(C)c(-c2csc(Nc3cc(OC)ccc3OC)n2)s1 (stereo unspecified)	i	i	-25.6	0	-10.9*	i	40.5%*	i	27.0%*
O=S1(=O)N(Cc2ccccc2F)CCCN1Cc1c(F)cccc1Cl	i	i	-5.2	-0.06	-14.5*	i	67.5%*	i	34.0%*
CCC(OCC(O)CN1CCN(CCN2C(=O)c3cccc4cccc(c34)C2=O)CC1)c1ccccc1 (stereo unspecified)	i	i	-18.1	-0.91	i	i	i	i	i
CC(C)(C)C#CC(CCc1ccccc1)OS(N)(=O)=O (stereo unspecified)	i	i	-4.0	1.07	i	.	.	.	.
COc1ccc(C(=O)C2CCN(C(=O)c3ccc(F)cc3)CC2)cc1	i	i	-8.9	0.34	i	i	.	.	.
CCN(c1ccccc1)c1nc2ccsc2c(=O)s1	i	i	-13.1	-1.3	i	i	i	i	i
CC12COC3(C(=O)Nc4ccc5ccccc5c4)CC1CCC32C (stereo unspecified)	i	i	-1.1	0.6	i	i	i	i	i
O=[N+]([O-])c1cccc(OCCN2CCC(Cc3ccccc3)CC2)c1	i	7*	-15.9	-1.23	i	i	i	i	i
SMILES	KCNQ1 pot	KCNQ1 inh	hERG protect	Kir21 block	KCNK9 inh	KCNK3 block	KCNK9 inh conf	Kir21 sel	KCNK9 uninduced
O=C(NCCOc1ccc(Cl)cc1)c1ccc2ccccc2n1	i	i	-10.1	-0.02	i	i	i	i	i
Cc1ccc(C(=O)Nc2ccc(Cc3ccncc3)cc2)cc1[N+](=O)[O-]	i	i	-8.0	-1.76	i	i	i	i	i
O=C(Nc1ccc2c(c1)OCO2)c1ccc(Br)c(S(=O)(=O)N2CCCC2)c1	i	i	-5.6	0.54	-8.73*	i	i	i	i
Cc1ccccc1OCC(O)CN1CCN(CCN2C(=O)c3cccc4cccc(c34)C2=O)CC1 (stereo unspecified)	i	i	-9.9	0.09	i	i	i	i	i
COc1ccc(-c2nc3ccccc3nc2-c2ccccc2)cc1OC	i	i	-18.9	-0.78	i	i	.	.	.
COc1ccc(C(=O)Nn2c(SCc3cccc([N+](=O)[O-])c3)nc3ccccc3c2=O)cc1	i	i	-13.3	-0.7	-12.3*	i	68.0%*	i	31.5%*
O=C(Nc1nc2ccccc2[nH]1)c1cc2ccccc2o1	i	i	-3.9	-2.09	i	i	.	.	.
O=C1NC(=O)C(c2ccccc2)N1 (stereo unspecified)	.	.	.	.	.	i	.	.	.
COc1cc(C(=O)N=c2sc3c(C)ccc(OC)c3n2C)cc(OC)c1OC	i	i	-8.9	0.12	i	i	.	.	.
O=[N+]([O-])c1ccc(C(O)C[n+]2ccccc2)cc1 (stereo unspecified)	i	i	-5.9	-0.01	i	i	.	.	.
COc1ccc(OC)c(Nc2nc(-c3sc(NC(=O)C(C)(C)C)nc3C)cs2)c1	i	i	-15.2	1.61	-13.1*	i	46.0%*	i	i
COc1ccc(-n2cnnc2SCC(=O)NC2CCCCC2)cc1	.	.	.	.	.	i	.	.	.
Cc1ccccc1CN1C(=O)/C(=C\c2ccc(C(=O)NCCN3CCOCC3)cc2)Sc2ccccc21	i	i	-12.9	-0.01	i	i	.	.	.
Cc1ccc(SCC(=O)OCC(=O)N(CCC#N)c2ccccc2)cc1	.	.	.	.	.	i	.	.	.
CCN(CC)C(=O)c1ccc(COc2ccccc2Cl)cc1	i	i	-10.3	0.03	-8.71*	i	36.5%*	i	23.5%*
